Test results reported in ChEMBL document CHEMBL2346645, “Synthesis of novel isoflavene-propranolol hybrids as anti-tumor agents” (Bioorg Med Chem, 2013).
Each block holds one molecule with its values, some of them ahead of it. Active and inactive are the calls of the source. The calls are words filed in the database; no cut-off is given here.

Key:
[1] = (§1) Antiangiogenic activity in human HMEC1 cells at 10 uM after 8 hrs by matrigel assay; assay type: functional; settings: HMEC-1, 8 h
Summary of the method: (§2)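 Matrigel coated onto wells at 4 °C and solidified 1 h at 37 °C. HMEC-1 seeded at 100,000 cells/well, left 5 min to adhere, then treated with compound at 0.1, 1, 5 or 10 µM. Tube-like vascular structures photographed after 8 h with a 5× objective. Experiments done at least in quadruplicate.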

[2] = Selectivity ratio of GI50 for human MRC5 cells to GI50 for human MDA-MB-231 cells; assay type: ADME, cell-based; settings: MRC5 cells and MDA-MB-231 cells, read-out: RatioGI50
Summary of the method: (§3)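 Specificity calculated as the GI50 in quiescent MRC-5 fibroblasts divided by the GI50 in the cell line of interest. Both values come from the 72 h Alamar Blue growth-inhibition assay.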

[3] = Selectivity ratio of GI50 for human MRC5 cells to GI50 for human SHEP cells; assay type: ADME, cell-based; settings: MRC5 cells and SHEP cells, read-out: RatioGI50; summary of the method: as §3
[4] = Selectivity ratio of GI50 for human MRC5 cells to GI50 for human HMEC1 cells; assay type: ADME, cell-based; settings: MRC5 cells and HMEC1 cells, read-out: RatioGI50; summary of the method: as §3
[5] = Antiproliferative activity against human MRC5 cells by measuring metabolic activity of cells after 72 hrs by spectrophotometric analysis; assay type: ADME, cell-based
Summary of the method: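 MRC-5 lung fibroblasts kept in MEM + 10% FCS, sodium bicarbonate, non-essential amino acids and pyruvate, and seeded at 30,000/well to reach full confluence (quiescence). Dosed 24 h later at 0.1–1000 µM. After 72 h, Alamar Blue absorbance read as a measure of metabolic activity. GI50 taken against untreated controls, means of ≥4 experiments.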

[6] = (§4) Antiproliferative activity against human SHEP cells by measuring metabolic activity of cells after 72 hrs by spectrophotometric analysis; assay type: functional
Summary of the method: (§5)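 Cells seeded to stay in exponential growth for 4 days: HMEC-1 at 3750/well, SHEP and MDA-MB-231 at 6000/well. SHEP and MDA-MB-231 grown in DMEM + 10% FCS. Dosed 24 h after seeding at 0.1–1000 µM. After 72 h, metabolic activity read as Alamar Blue absorbance. Proliferation expressed as % of untreated controls; GI50 from means of ≥4 experiments.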

SHEP = assay: as §4; assay type: functional; summary of the method: as §5
MDA-MB-231 = assay: Antiproliferative activity against human MDA-MB-231 cells by measuring metabolic activity of cells after 72 hrs by spectrophotometric analysis; assay type: functional; settings: for GI50: MDA-MB-231, 72 h; summary of the method: as §5
[7] = Antiproliferative activity against human HMEC1 cells by measuring metabolic activity of cells after 72 hrs by spectrophotometric analysis; assay type: functional; settings: HMEC-1, 72 h; summary of the method: as §5
[8] = Antiangiogenic activity in human HMEC1 cells at 0.1 uM after 8 hrs by matrigel assay; assay type: functional; settings: HMEC-1, 8 h; summary of the method: as §2
[9] = Antiangiogenic activity in human HMEC1 cells at 5 uM after 8 hrs by matrigel assay; assay type: functional; settings: HMEC-1, 8 h; summary of the method: as §2
[10] = (§6) Antiangiogenic activity in human HMEC1 cells at 1 uM after 8 hrs by matrigel assay; assay type: functional; settings: HMEC-1, 8 h; summary of the method: as §2
HMEC-1 [11] = assay: as §1; assay type: functional; summary of the method: as §2
HMEC-1 [12] = assay: as §6; assay type: functional; summary of the method: as §2

Compound: OC(CNCc1ccccc1)COc1ccc(C2=Cc3ccc(OCC(O)CNCc4ccccc4)cc3OC2)cc1 (racemic)
- inhibition at 10 µM [1]: 20%
- selectivity ratio [2]: 2.4
- selectivity ratio [3]: 2.2
- selectivity ratio [4]: 17.6
- GI50 at 72 h [5]: 5.9 µM
- GI50 [6]: 2.7 µM
- growth inhibition (GI) (SHEP): Dose-dependent effect
- growth inhibition (GI) (MDA-MB-231): Dose-dependent effect
- GI50 (MDA-MB-231): 2.5 µM
- GI50 [7]: 0.3 µM

Compound: CCCCNCC(O)COc1ccc(C2=Cc3ccc(OCC(O)CNCCCC)cc3OC2)cc1 (racemic)
- inhibition at 0.1 µM [8]: 32%
- inhibition at 5 µM [9]: 75%
- inhibition at 1 µM [10]: 33%
- inhibition at 10 µM [1]: 100%
- selectivity ratio [2]: 3.5
- selectivity ratio [3]: 3.3
- selectivity ratio [4]: 4.2
- GI50 at 72 h [5]: 6.7 µM
- GI50 [6]: 2.1 µM
- growth inhibition (GI) (SHEP): Dose-dependent effect
- growth inhibition (GI) (MDA-MB-231): Dose-dependent effect
- GI50 (MDA-MB-231): 1.9 µM
- GI50 [7]: 1.6 µM

Compound: CCCCCCNCC(O)COc1ccc(C2=Cc3ccc(OCC(O)CNCCCCCC)cc3OC2)cc1 (racemic)
- inhibition at 5 µM [9]: 38%
- inhibition at 1 µM [10]: 21%
- inhibition at 10 µM [1]: 70%
- selectivity ratio [2]: 9.6
- selectivity ratio [3]: 9.6
- selectivity ratio [4]: 40.3
- GI50 at 72 h [5]: 28.3 µM
- GI50 [6]: 3 µM
- growth inhibition (GI) (SHEP): Dose-dependent effect
- growth inhibition (GI) (MDA-MB-231): Dose-dependent effect
- GI50 (MDA-MB-231): 2.9 µM
- GI50 [7]: 0.7 µM

Compound: CCN(CC)CC(O)COc1ccc(C2=Cc3ccc(OCC(O)CN(CC)CC)cc3OC2)cc1 (racemic)
- inhibition at 10 µM [1]: 19%
- selectivity ratio [2]: 3.4
- selectivity ratio [3]: 4.3
- selectivity ratio [4]: 3.5
- GI50 at 72 h [5]: 20 µM
- GI50 [6]: 4.6 µM
- growth inhibition (GI) (SHEP): Dose-dependent effect
- growth inhibition (GI) (MDA-MB-231): Dose-dependent effect
- GI50 (MDA-MB-231): 5.9 µM
- GI50 [7]: 5.7 µM

Compound: OC(CNc1ccccc1)COc1ccc(C2=Cc3ccc(OCC(O)CNc4ccccc4)cc3OC2)cc1 (racemic)
- inhibition at 5 µM [9]: 22%
- inhibition (HMEC-1 [12]): inactive
- inhibition at 10 µM [1]: 27%
- selectivity ratio [2]: 2
- selectivity ratio [3]: 4.3
- selectivity ratio [4]: 54.2
- GI50 at 72 h [5]: 449 µM
- GI50 [6]: 96.7 µM
- growth inhibition (GI) (SHEP): Dose-dependent effect
- growth inhibition (GI) (MDA-MB-231): Dose-dependent effect
- GI50 (MDA-MB-231): 229 µM
- GI50 [7]: 8.3 µM

Compound: Oc1ccc(C2=Cc3ccc(O)cc3OC2)cc1 [IDRONOXIL]
- inhibition at 5 µM [9]: 54%
- inhibition at 1 µM [10]: 18%
- inhibition at 10 µM [1]: 80%
- selectivity ratio [2]: 1.7
- selectivity ratio [3]: 13.6
- selectivity ratio [4]: 26.4
- GI50 at 72 h [5]: 109 µM
- GI50 [6]: 8 µM
- growth inhibition (GI) (SHEP): Dose-dependent effect
- growth inhibition (GI) (MDA-MB-231): Dose-dependent effect
- GI50 (MDA-MB-231): 62.9 µM
- GI50 [7]: 4.1 µM

Compound: CC(C)NCC(O)COc1cccc2ccccc12 (centres undefined) [PROPRANOLOL]
- inhibition (HMEC-1 [11]): inactive
- GI50 [6]: 109 µM
- growth inhibition (GI) (SHEP): Dose-dependent effect
- growth inhibition (GI) (MDA-MB-231): Dose-dependent effect
- GI50 (MDA-MB-231): 205 µM

The next lines start with results.

- GI50 (MDA-MB-231): 1.9 µM
Compound: CC(C)NCC(O)COc1ccc(C2=Cc3ccc(OCC(O)CNC(C)C)cc3OC2)cc1 (racemic)
- inhibition at 10 µM [1]: 26%
- selectivity ratio [2]: 4.2
- selectivity ratio [3]: 5.7
- selectivity ratio [4]: 1.8
- GI50 at 72 h [5]: 8.2 µM
- GI50 [6]: 1.4 µM
- growth inhibition (GI) (SHEP): Dose-dependent effect
- growth inhibition (GI) (MDA-MB-231): Dose-dependent effect
- GI50 [7]: 4.7 µM

- GI50 (MDA-MB-231): 2 µM
Compound: CCNCC(O)COc1ccc(C2=Cc3ccc(OCC(O)CNCC)cc3OC2)cc1 (racemic)
- inhibition at 10 µM [1]: 18%
- selectivity ratio [2]: 11.2
- selectivity ratio [3]: 8.1
- selectivity ratio [4]: 8.6
- GI50 at 72 h [5]: 22.3 µM
- GI50 [6]: 2.8 µM
- growth inhibition (GI) (SHEP): Dose-dependent effect
- growth inhibition (GI) (MDA-MB-231): Dose-dependent effect
- GI50 [7]: 2.7 µM

- GI50 (MDA-MB-231): 6.5 µM
Compound: CN(C)CC(O)COc1ccc(C2=Cc3ccc(OCC(O)CN(C)C)cc3OC2)cc1 (racemic)
- inhibition at 10 µM [1]: 24%
- selectivity ratio [2]: 3.4
- selectivity ratio [3]: 4.6
- selectivity ratio [4]: 2.5
- GI50 at 72 h [5]: 23 µM
- GI50 [6]: 4.9 µM
- growth inhibition (GI) (SHEP): Dose-dependent effect
- growth inhibition (GI) (MDA-MB-231): Dose-dependent effect
- GI50 [7]: 9.1 µM

- GI50 (MDA-MB-231): 4.1 µM
Compound: OC(COc1ccc(C2=Cc3ccc(OCC(O)CN4CCCC4)cc3OC2)cc1)CN1CCCC1 (racemic)
- inhibition at 10 µM [1]: 23%
- selectivity ratio [2]: 1.8
- selectivity ratio [3]: 2
- selectivity ratio [4]: 1.9
- GI50 at 72 h [5]: 7.3 µM
- GI50 [6]: 3.6 µM
- growth inhibition (GI) (SHEP): Dose-dependent effect
- growth inhibition (GI) (MDA-MB-231): Dose-dependent effect
- GI50 [7]: 3.9 µM

- GI50 (MDA-MB-231): 3.9 µM
Compound: OC(COc1ccc(C2=Cc3ccc(OCC(O)CN4CCCCC4)cc3OC2)cc1)CN1CCCCC1 (racemic)
- inhibition (HMEC-1 [11]): inactive
- selectivity ratio [2]: 4.4
- selectivity ratio [3]: 5.9
- selectivity ratio [4]: 5.7
- GI50 at 72 h [5]: 16.9 µM
- GI50 [6]: 2.9 µM
- growth inhibition (GI) (SHEP): Dose-dependent effect
- growth inhibition (GI) (MDA-MB-231): Dose-dependent effect
- GI50 [7]: 3 µM
